# Rows were chosen to be rich in hits. Some 2.5% of all compounds tested hit in one or more screens of this group.
# SENP8 block-1: SENP8 (human) protease inhibition; Q96LD8; recombinant SENP8, Nedd8 substrate fluorescence; inhibition, % at 20 µM; actives 0.64% (n = 360,000); in the data active means inhibition mostly above about 40%, no sharp cut-off; inactive means mostly below about 27%
# Target sequence (Q96LD8 whole entry, looked up): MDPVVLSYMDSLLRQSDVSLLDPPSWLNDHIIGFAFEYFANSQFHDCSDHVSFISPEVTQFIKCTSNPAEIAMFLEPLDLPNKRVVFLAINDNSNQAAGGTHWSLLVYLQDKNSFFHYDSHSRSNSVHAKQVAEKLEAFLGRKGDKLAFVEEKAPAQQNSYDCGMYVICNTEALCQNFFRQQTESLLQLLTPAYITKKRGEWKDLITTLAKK
# SENP6 block: SENP6 protease inhibition; Recombinant SENP6 catalytic domain, aminoluciferin luminescence; inhibition, % at 10 µM; Q9GZR1; actives 1.8% (n = 330,000); AID 2599;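 active means inhibition above about 50% at the single tested dose, limit read from the data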;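 further: plate controls were DMSO wells with enzyme for no effect and DMSO wells lacking enzyme for full effect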
# Target sequence (Q9GZR1 628-1112 limits assumed): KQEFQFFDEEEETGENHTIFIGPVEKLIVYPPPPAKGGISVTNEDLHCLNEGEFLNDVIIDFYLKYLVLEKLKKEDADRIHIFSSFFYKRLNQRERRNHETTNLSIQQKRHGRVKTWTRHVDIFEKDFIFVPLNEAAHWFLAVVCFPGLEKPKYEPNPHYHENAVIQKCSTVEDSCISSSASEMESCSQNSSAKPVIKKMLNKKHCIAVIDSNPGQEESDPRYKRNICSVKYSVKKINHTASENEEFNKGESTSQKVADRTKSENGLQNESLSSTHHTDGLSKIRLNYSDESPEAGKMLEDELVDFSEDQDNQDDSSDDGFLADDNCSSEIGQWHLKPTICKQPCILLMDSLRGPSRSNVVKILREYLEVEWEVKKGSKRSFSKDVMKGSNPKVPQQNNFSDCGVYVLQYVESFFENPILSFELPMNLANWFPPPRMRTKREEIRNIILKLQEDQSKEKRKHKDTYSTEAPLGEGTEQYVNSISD
# SENP1 inh: SENP1 (human) catalytic domain inhibition; Q9P0U3; recombinant SENP1 catalytic domain, CyPet-SUMO1-YPet FRET cleavage; inhibition, % at 10 µM; actives 0.21% (n = 360,000);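 active means inhibition at least 30% at 10 µM, raw YFP signal under a set limit, fluorescence ratio 0.5 to 1.5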;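 further: 0% = enzyme with DMSO and 100% = no enzyme wells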
#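 Test system: human SENP1 catalytic domain; medium: Tris pH 8 buffer plus EDTA, NaCl, BME, BSA, NP40, catalase; incubation: 50 min reaction at room temperature; technique: FRET, CFP and YFP emission; controls: no-enzyme low control and enzyme-plus-DMSO high control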
# SENP7 inh: blocks the human protease SENP7; Q9BQF6; recombinant SENP7, Z-RLRGG-aminoluciferin luminescence, 40 min; inhibition, % at 5 µM; actives 1.5% (n = 330,000); AID 434973;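 active means inhibition above about 50% at the single test dose, limit read from the data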;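 further: plate controls were DMSO with enzyme for no effect and no enzyme buffer wells for full effect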
# SENP8 block-2: inhibitors of human SENP8 protease. purified SENP8, Z-RLRGG-aminoluciferin cleavage, luminescence. actives 1.2% (n = 330,000). inhibition, % at 10 µM. Q96LD8; in the data active means inhibition above about 50%
# SENP8 confirm: confirmation of human SENP8 protease inhibitors; shares compounds with SENP7 inh; Recombinant SENP8, Z-RLRGG-aminoluciferin luminescence, 60 min; inhibition, % at 12.5 µM; actives 40% (n = 6,200);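 active means mean inhibition across replicates above about 50%, limit read from the data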
# SENP6 confirm: confirmation of human SENP6 protease inhibitors; shares compounds with SENP7 inh; recombinant SENP6, Z-RLRGG-aminoluciferin luminescence; inhibition, % at 12.5 µM; actives 58% (n = 6,200)
# SENP7 conf: human SENP7 inhibition, confirmed; shares compounds with SENP7 inh; recombinant SENP7, Z-RLRGG-aminoluciferin luminescence, 40 min; inhibition, % at 12.5 µM; actives 69% (n = 6,200); AID 488917
# Casp3 SENP sel: caspase-3 inhibition (SENP selectivity assay). shares compounds with SENP7 inh. purified caspase-3, Z-DEVD-aminoluciferin luminescence, 60 min. inhibition, % at 12.5 µM. actives 60% (n = 6,200);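 active means mean inhibition above about 50%, limit read from the data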;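 further: plate controls were enzyme with DMSO for no effect and wells without caspase-3 for full effect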
# SENP luc ctr: counter-screen for SENP inhibitors: luminescence interference; shares compounds with SENP7 inh; Pre-incubated SENP8/Z-RLRGG-aminoluciferin, luciferase luminescence interference; inhibition, % at 12.5 µM; actives 39% (n = 6,200);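 active means mean inhibition above about 50% when retested at one dose, limit read from the data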;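 further: plate controls were DMSO wells with completed reaction for no effect and substrate without enzyme for full effect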
# Numbers without * were called inactive; i = inactive; / = no result shown.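 How the source made its calls, unless noted: active means mean inhibition above about 50% in the one-dose retest (limit read from the data); inactive means the rest.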
SMILES,SENP8 block-1,SENP6 block,SENP1 inh,SENP7 inh,SENP8 block-2,SENP8 confirm,SENP6 confirm,SENP7 conf,Casp3 SENP sel,SENP luc ctr
O=C(O)COc1ccc2occ(C(=O)c3ccccc3)c2c1,24.4,35.8,1.9,12.3,11.7,/,/,/,/,/
O=c1c2c(nc3c(-c4ccc(Cl)cc4)c[nH]n13)CCCC2,-478.8,-13.9,-2.7,-2.5,-3.3,/,/,/,/,/
ON=Cc1ccnc2ccccc12,-11.9,/,1.3,/,/,/,/,/,/,/
Cc1cccc(-c2noc(C3CCCCC3)n2)c1,14.9,62.9*,1.5,49.8,20.8,10.9,25.8,74.8*,22.5,10.3
COc1ccc2cc3cc(C(=O)NCCCN4CCC(C)CC4)oc3nc2c1,-345.9,9.4,-0.4,-13.1,0.2,/,/,/,/,/
CN(C)c1ccc(N=Nc2ccc3ncccc3c2)cc1,35.1,/,7.5,/,/,/,/,/,/,/
Cc1noc(C)c1-c1ccc(C(=O)NCc2cccc(Cl)c2)c2occc12,-1.7,/,-1.6,/,/,/,/,/,/,/
O=C(Nc1ccccc1F)c1c[nH]c(=O)[nH]c1=O,27.6,51.2*,0.2,28.6,23.2,40.2,34.7,69.7*,75.6*,49.1
c1cncc(CN=C2Nc3ccccc3CS2)c1,9.4,21.4,0.7,4.0,-4.5,/,/,/,/,/
COC(=O)c1ccc(/C=C/c2c(-c3ccsc3)sc3ccccc23)cc1,-465.2,-27.3,-10.7,9.1,-17.6,/,/,/,/,/
COc1ccc(C(=O)/C=C2\Sc3ccccc3N2C)cc1,-377.4,4.7,-127.2,52.9*,47.6,74.1*,76.6*,92.4*,76.9*,15.7
CCCc1cc(-c2ccc3c(c2)COc2c4ccccc4nn2-3)on1,-195.6,93.0*,-1.8,90.8*,89.3*,24.8,36.5,38.0,64.4*,11.7
Cc1cc(C(=O)COc2cccc([N+](=O)[O-])c2)c(C)n1C1CC1,17.1,58.2*,-0.9,20.5,33.7,66.6*,63.1*,88.6*,66.4*,36.4
CCCCS/C(N)=N/N=C/c1ccccc1O,-11.3,-7.4,1.3,0.2,0.2,/,/,/,/,/
Clc1ccc2oc(-c3ccccn3)nc2c1,-41.7,66.6*,13.9,56.8*,28.2,32.9,56.4*,85.5*,77.7*,31.1
COc1ccc(C(=O)Nc2ccc(N3CCCC3)cc2)cc1Br,28.4,63.7*,-2.7,1.0,59.9*,1.0,20.4,14.5,48.4,12.5
COc1ccc(C(=O)N=c2sc3c(C)ccc(OC)c3n2C)cc1,-404.6,97.5*,2.6,99.0*,89.8*,-17.7,0.8,14.9,8.1,24.9
CC(C)C(=O)Nc1nnc(-c2ccco2)s1,-19.4,-30.6,-0.4,-7.3,-7.0,/,/,/,/,/
Nc1nc(SCc2ccc(Cl)cc2Cl)nc2nc3c(cc12)CCCC3,-399.3,-8.9,-27.8,4.7,-4.5,/,/,/,/,/
COc1ccc(CCc2nnc(NS(C)(=O)=O)s2)cc1,14.4,2.6,0.9,2.6,-4.5,/,/,/,/,/
Cc1oc(C(C)(C)C)cc1C(=O)Nc1cccc(C(=O)O)c1,5.7,2.6,1.8,-0.8,-5.2,/,/,/,/,/
CN(C)c1nn(C(=O)Nc2ccc(Cl)cc2Cl)cc1-c1ccccc1,8.2,3.8,2.1,101.1*,3.1,-13.0,-7.9,-2.8,-0.5,-8.5
CCOC(=O)C(=CNc1ccc(N2CCCCC2)c(S(=O)(=O)Nc2ccccc2OC)c1)C(=O)OCC,i,/,1.2,/,/,/,/,/,/,/
Cc1ccc(Nc2ccc(C(=O)O)cc2N)cc1,/,97.7*,/,98.1*,94.4*,97.9*,99.0*,102.0*,89.2*,97.1*
Oc1cccc(Nc2ncnc3c2oc2ccccc23)c1,-222.3,70.2*,1.9,71.3*,62.5*,64.4*,66.2*,92.5*,69.3*,80.1*
SMILES,SENP8 block-1,SENP6 block,SENP1 inh,SENP7 inh,SENP8 block-2,SENP8 confirm,SENP6 confirm,SENP7 conf,Casp3 SENP sel,SENP luc ctr
O=C1/C(=C/c2cccc(F)c2)Oc2cc(O)ccc21,-256.4,52.3*,-19.0,47.3,36.2,70.0*,63.7*,80.8*,44.2,34.1
O=C(Nc1ccc(S(=O)(=O)Nc2ncccn2)cc1)c1nn(Cc2ccccc2)c(=O)c2ccccc12,1.9,84.8*,-3.4,16.8,66.3*,3.6,16.6,26.1,35.7,9.0
O=C(Nc1ccccc1C(=O)O)c1ccc(NC(=O)C2CC2)cc1,-3.4,67.5*,0.3,49.7,60.8*,75.8*,75.0*,93.6*,88.2*,83.2*
CCOC(=O)c1csc(-c2ccc(OC)c(OC)c2)n1,-6.5,-6.2,-1.1,-4.1,-6.8,/,/,/,/,/
COc1ccc(/C=C2\SC(=S)N(CC(=O)N3CCN(C)CC3)C2=O)cc1,30.7,-32.8,-34.2,-6.3,-12.7,/,/,/,/,/
O=C(Nc1cccc(Br)c1)c1cccc(OC(=S)N2CCOCC2)c1,2.8,56.8*,-1.4,54.7*,34.1,20.8,41.8,74.2*,27.4,51.1*
Cc1ccc(C(=O)Nc2ccc([N+](=O)[O-])cn2)o1,17.4,52.8*,-1.8,18.9,12.2,35.4,28.9,71.5*,77.0*,23.5
COC(=O)C1(c2ccccc2)NC(c2ccc(O)cc2)C2C(=O)N(c3ccc4c(c3)OCO4)C(=O)C21 (stereo unspecified),26.6,-13.8,1.4,3.2,-2.7,/,/,/,/,/
COc1cc(C(=O)NCCCNc2ccc([N+](=O)[O-])cc2)cc(OC)c1OC,16.0,6.7,-0.4,-0.3,-0.9,/,/,/,/,/
COc1cccc(CC(=O)OCC(=O)NCCc2ccc(F)cc2)c1,15.6,-2.8,-0.2,-9.1,-13.0,/,/,/,/,/
CC(C)(CNC(=O)c1cccs1)CNC(=O)c1cccs1,-5.1,-2.7,0.6,84.2*,-13.4,11.4,10.5,7.3,3.1,5.0
Cc1c(O)ccc(/C=N/Nc2ncccc2[N+](=O)[O-])c1O,27.1,97.1*,2.1,100.3*,96.2*,67.0*,77.0*,102.3*,75.0*,25.2
N/C(=N\OC(=O)C1CCCCC1)c1cccc(Br)c1,11.2,69.2*,0.8,48.4,27.2,45.4,46.1,79.6*,68.8*,51.4*
COc1ccccc1CNC(=O)COC(=O)c1nccnc1N,-473.1,-7.2,-23.9,-12.7,-10.2,/,/,/,/,/
CCn1nc(C)c(Br)c1Nc1ccc(Br)cc1,8.4,-5.2,0.6,-2.1,-4.3,/,/,/,/,/

# Source: PubChem BioAssay (Sanford-Burnham Center for Chemical Genomics)
